# From paper PMC8828683 (Stem Cell Reports, 2022)
# pIC50: −log10 of the molar value.
# Assays:
# WA01/H1 ESC [1] = test: Cellular ATP level; type: cell-based, human; conditions: read-out: IC50 ATP
# Outline: (§1)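 Cellular ATP was measured with a CellTiter-Glo luminescence viability assay after exposure to a concentration range of test compound. IC50 is the average of three independent assays. Mean IC50s across differentiated or human pluripotent lines, and their ratio, are derived from the per-line values.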
# [2] = tested on: H108 normal skin fibroblast; test: Cellular ATP level; type: cell-based, human; conditions: read-out: IC50 ATP
# Outline: as §1
# [3] = tested on: human pluripotent cells (ESC, iPSC, ECC lines); test: PCD / live cell loss; type: cell-based; conditions: ratio of average IC50
# Outline: (§2)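 Cells were seeded so that vehicle wells stayed subconfluent, then treated with a range of test compound concentrations for 4 days. Without permeabilization, they were stained with annexin-V-FITC and propidium iodide and analysed by flow cytometry. Double-negative cells (Q3) were scored as live and Q1+Q2 as programmed death. Vehicle was set to 100% viable and 0% dead. Results are the mean of three independent assays with SEM; group averages and ratios are derived from the IC50s.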
# GCT27D.C1 ECC [4] = test: Cells with <2N DNA by FACS of permeabilized cells stained with PI; type: cell-based, human
# Outline: (§3)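 Cells were exposed to a range of test compound concentrations alongside vehicle (DMSO) controls. They were then permeabilized, stained with propidium iodide, and DNA content was read by flow cytometry. IC50 is the concentration at which 50% of cells hold <2N DNA, from 3 independent repetitions with SEM. Line averages and differentiated/pluripotent ratios are derived from these IC50s. NTERA-2 was also run as a time course at 5 μM, normalized to vehicle at each time point.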
# NTERA-2 ECC [5] = test: Cellular ATP level; type: cell-based, human; conditions: read-out: IC50 ATP
# Outline: as §1
# WA09/H9 ESC [6] = test: Live cells / PCD by FACS of nonpermeabilized cells stained with annexin-V and PI; type: cell-based, human; conditions: read-out: IC50 Live Cells
# Outline: as §2
# [7] = tested on: GCT27D.C1 teratocarcinoma xenografts; test: Teratocarcinoma xenograft, daily intraperitoneal injections; type: in vivo, mice
# Outline: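 Six-week-old female […] BALB/c nude mice were injected subcutaneously in the lower right flank with 200 μL of 50% Matrigel holding 2 million NTERA-2 or 5 million GCT27D.C1 cells (eight mice per model). Once tumors were palpable, mice received 40 mg/kg test compound i.p. daily (DMSO solution diluted in sunflower oil to 200 μL) or vehicle. Tumor volume was calculated as length × width² × 0.5 from calipers, TGI was calculated, and body weight was tracked. Tumors were harvested 15 days later.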
# TERA-2 ECC [8] = test: Live cells / PCD by FACS of nonpermeabilized cells stained with annexin-V and PI; type: cell-based, human; conditions: read-out: IC50 Live Cells, 4 days
# Outline: as §2
# WA01/H1 ESC [9] = test: Cells with <2N DNA by FACS of permeabilized cells stained with PI; type: cell-based, human; conditions: read-out: IC50 DNA (50% of cells with <2N DNA)
# Outline: as §3
# GCT27D.C1 ECC [10] = test: Live cells / PCD by FACS of nonpermeabilized cells stained with annexin-V and PI; type: cell-based, human; conditions: read-out: IC50 Live Cells, 4 days
# Outline: as §2
# [11] = Maximum solubility in DMSO; type: physicochemical
# [12] = tested on: H1-diff (spontaneously differentiated H1 ESCs); test: Live cells / PCD by FACS of nonpermeabilized cells stained with annexin-V and PI; type: cell-based, human; conditions: read-out: IC50 Live Cells, 4 days
# Outline: as §2
# [13] = tested on: H108 normal skin fibroblast; test: Cells with <2N DNA by FACS of permeabilized cells stained with PI; type: cell-based, human; conditions: read-out: IC50 DNA (50% of cells with <2N DNA)
# Outline: as §3
# SCUi24 iPSC = test: Live cells / PCD by FACS of nonpermeabilized cells stained with annexin-V and PI; type: cell-based, human; conditions: read-out: IC50 Live Cells
# Outline: as §2
# [14] = tested on: HBEC normal lung epithelial; test: Cellular ATP level; type: cell-based, human; conditions: read-out: IC50 ATP
# Outline: as §1
# [15] = tested on: HBEC normal lung epithelial; test: Live cells / PCD by FACS of nonpermeabilized cells stained with annexin-V and PI; type: cell-based, human; conditions: read-out: IC50 Live Cells
# Outline: as §2
# WA09/H9 ESC [16] = test: Cells with <2N DNA by FACS of permeabilized cells stained with PI; type: cell-based, human
# Outline: as §3
# [17] = tested on: human pluripotent cells (ESCs, iPSCs, ECCs); test: ATP loss, summary over pluripotent cell lines; type: cell-based
# Outline: as §1
# VeroE6 cells = test: Inhibition of cell proliferation; type: cell-based, monkey; conditions: read-out: IC50 inhibition of proliferation
# H108 fibroblasts = test: Immunoblotting of total cell extracts; type: cell-based, human
# Outline: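 Cells were cultured with 2.5 μM test compound for up to 96 h, and attached plus unattached cells were pooled. Whole-cell RIPA lysates were run on 4–12% Bis-Tris gels, transferred to nitrocellulose and blocked in 5% milk/TBS. Primary antibodies went on overnight at 4°C, followed by infrared secondary antibodies and imager quantitation. Each blot carried untreated U2OS as a shared standard, with Ponceau-S histones for normalization and lighter exposures for quantitation. Adriamycin for 24 h (NTERA-2 1 μM, H108 2 μM) served as a DNA-break control.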
# [18] = tested on: HFF-1 normal skin fibroblast; test: Cellular ATP level; type: cell-based, human; conditions: read-out: IC50 ATP
# Outline: as §1
# TERA-2 ECC [19] = test: Cellular ATP level; type: cell-based, human; conditions: read-out: IC50 ATP
# Outline: as §1
# NTERA-2 ECC [20] = test: Cells with <2N DNA by FACS of permeabilized cells stained with PI; type: cell-based, human
# Outline: as §3
# human pluripotent cells = test: DNA loss; type: cell-based
# Outline: as §3
# differentiated cells = test: DNA loss; type: cell-based; conditions: read-out: IC50 DNA loss, on average; average over differentiated cells
# Outline: as §3
# [21] = ratio differentiated/pluripotent
# [22] = H108, 2.5 μM WX8, normalized to histones
# [23] = H108 fibroblasts, 2.5 μM WX8 or 2 μM Adriamycin 24 h
smiles,measurement,setting,value
C(=N\Nc1nc(Nc2ccccc2)nc(N2CCOCC2)n1)/c1c[nH]c2ccccc12 [WX8],pIC50,WA01/H1 ESC [1],5.80
same,pIC50,[2],4.82
same,"Difference in the initiation of PCD, differentiated vs pluripotent cells",[3],35 fold
same,"Range of sensitivity to WX8-induced cell death (DNA loss), H108/GCT27DC1",GCT27D.C1 ECC [4]; [21],700 fold
same,pIC50,"GCT27D.C1 ECC [4]; read-out: IC50 DNA (50% of cells with <2N DNA), GCT27D.C1 ECC",6.70
same,pIC50,NTERA-2 ECC [5],6.32
same,pIC50,WA09/H9 ESC [6],5.60
same,Tumor growth inhibition (TGI),"[7]; GCT27D.C1 tumors, 40 mg WX8/kg daily i.p.",78%
same,"OCT4-, SOX2- and Ki67-stained cells in tumor slices","[7]; GCT27D.C1 tumors, 40 mg WX8/kg daily i.p., immunohistochemistry",selectively eliminated cells expressing OCT4 or SOX2 protein with no detectable effect on proliferating cells
same,Mouse body weights,"[7]; GCT27D.C1 xenograft mice, 40 mg WX8/kg daily i.p.",maintained
same,Effect on teratocarcinoma xenografts,"[7]; GCT27D.C1 xenografts, intraperitoneal injections of WX8",Eliminated stem cells and inhibited tumor growth
same,pIC50,TERA-2 ECC [8],5.30
same,pIC50,WA01/H1 ESC [9],5.70
same,pIC50,GCT27D.C1 ECC [10],6.55
same,Maximum solubility,[11],about 30 mg WX8/350μL DMSO
same,pIC50,[12],< 5.00
same,pIC50,[13],3.85
same,pIC50,SCUi24 iPSC,5.60
same,pIC50,[14],5.22
same,pIC50,[15],3.85
same,"Range of sensitivity to WX8-induced cell death (DNA loss), HBEC/H9",WA09/H9 ESC [16]; [21],5 fold
same,pIC50,"WA09/H9 ESC [16]; read-out: IC50 DNA (50% of cells with <2N DNA), WA09/H9 ESC",5.30
same,"Difference in ATP loss, differentiated vs pluripotent cells",[17]; ratio of average IC50,13 fold
same,pIC50,"[17]; read-out: IC50 ATP loss, on average, average over human pluripotent cells",5.92
same,pIC50,VeroE6 cells,6.35
same,Accumulation of p62 protein,H108 fibroblasts; [22],13 fold
same,Accumulation of total LC3 protein,H108 fibroblasts; [22],10 fold
same,CASP3 cleavage,H108 fibroblasts; [23],Neither WX8 nor Adriamycin induced cleavage
same,PARP cleavage,H108 fibroblasts; [23],Neither WX8 nor Adriamycin induced cleavage
same,pIC50,[18],4.55
same,pIC50,TERA-2 ECC [19],5.52
same,Cells with <2N DNA,"NTERA-2 ECC [20]; NTERA-2, 5 μM WX8, 96h (4 days)",> 80%
same,pIC50,"NTERA-2 ECC [20]; read-out: IC50 DNA (50% of cells with <2N DNA), NTERA-2 ECC",5.46
same,"Difference in DNA loss, differentiated vs pluripotent cells",human pluripotent cells; ratio of average IC50,24 fold
same,pIC50,"human pluripotent cells; read-out: IC50 DNA loss, on average, average over human pluripotent cells",5.55
same,pIC50,differentiated cells,4.17
